In the RNAGym collection of RNA variant scans (doi:10.1038/nmeth.2970):

B1: NELF-E aptamer (parent)
chain: CCCAACGACUGCCGAGCGAGAUUACGCUUGAGCGCCCCACUGAGGAUGCCCACGGGCGAUUGGGGCACGG

Variants of: B1
Test: HiTS-RAP
Conditions: with NELF-E (Drosophila)
Method in brief: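 Aptamer DNA templates carrying a T7 promoter and ter site were sequenced on an Illumina GAIIx flowcell, then transcribed in situ by T7 RNA polymerase and halted by GST-Tus (30 minutes, 37°C). Clusters were imaged after 30-minute room-temperature equilibration with NELF-E-mOrange at 0.064 to 1000 nM in HEPES binding buffer, and only the first binding curve was used. Intensities were normalised to sequencing intensity and averaged per sequence. Kd came from weighted Hill fits, keeping fits with variance below 1,000,000.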

C9G G14U and C9G G16U are within 1.5-fold of each other in Kd: 6.47 nM for the first, 6.45 nM for the second.

First: C9G G16A
Second: C9G A43U
The Kd of the first is 14-fold lower: 5.72 nM for the first, 80.5 nM for the second.

Compared with C9G A43G, C9G C37U is 1.9-fold lower in Kd: 30.4 nM for the first, 16.1 nM for the second.

First: C9G C37A
Second: U10G G30U
The Kd of the first is 3-fold higher: 15.8 nM for the first, 5.29 nM for the second.

U10G G30A and U10G G30C are within 1.5-fold of each other in Kd: 4.59 nM for the first, 5.8 nM for the second.

Going from U10A A15G to U10A A24G, the Kd rises from 3.62 nM to 5.63 nM (1.6-fold).

U10G A15G and U10G A15C are within 1.5-fold of each other in Kd: 4.72 nM for the first, 3.77 nM for the second.

Going from U10G A15U to C9G G63U, the Kd rises from 5.99 nM to 10.3 nM (1.7-fold). The first binds more tightly here.

Going from C9G G63A to U10G A46U, the Kd rises from 15.9 nM to 65.4 nM (4.1-fold). The first binds more tightly here.

Going from U10G A46G to U10G C13A, the Kd falls from 38.8 nM to 5.77 nM (6.7-fold).

U10G C13U and U10G C13G are within 1.5-fold of each other in Kd: 4.7 nM for the first, 4.78 nM for the second.

A8U G64A and A8U G64U are within 1.5-fold of each other in Kd: 8.34 nM for the first, 9.52 nM for the second.

A8U G64C and C9U G16U are within 1.5-fold of each other in Kd: 7.62 nM for the first, 7.34 nM for the second.

Compared with U10A A39G, U10A C57U is 1.9-fold lower in Kd: 11.6 nM for the first, 5.96 nM for the second.

U10A U22G and U10G C66G are within 1.5-fold of each other in Kd: 5.49 nM for the first, 4.43 nM for the second.

U10G C66U and U10G C66A are within 1.5-fold of each other in Kd: 4.66 nM for the first, 5.44 nM for the second.

Going from U10G G58U to C9A U22G, the Kd falls from 8.62 nM to 3.88 nM (2.2-fold). The second binds more tightly here.

A8U U29G and A8U U29A are within 1.5-fold of each other in Kd: 5.87 nM for the first, 4.61 nM for the second.

A8U U29C and U10G A21C are within 1.5-fold of each other in Kd: 6.56 nM for the first, 4.39 nM for the second.

U10G A21G and U10G A21U are within 1.5-fold of each other in Kd: 5.45 nM for the first, 5.53 nM for the second.

U10A U23C and U10A U23G are within 1.5-fold of each other in Kd: 5.46 nM for the first, 5.54 nM for the second.

Compared with C9G C38U, C9G C49U is 2.8-fold higher in Kd: 8.24 nM for the first, 23.1 nM for the second. The first binds more tightly here.

U10G A59G and U10G A59U are within 1.5-fold of each other in Kd: 57.3 nM for the first, 71.4 nM for the second.

First: C9G A39U
Second: C9G A39G
The Kd of the first is 3.1-fold higher: 29.8 nM for the first, 9.62 nM for the second. The second binds more tightly here.

U10G G26U and U10G G26A are within 1.5-fold of each other in Kd: 5.07 nM for the first, 4.15 nM for the second.

Compared with U10G G26C, C9G G18A is 2.8-fold lower in Kd: 17.4 nM for the first, 6.15 nM for the second. The second binds more tightly here.

C9G G18U and U10G C33U are within 1.5-fold of each other in Kd: 6.65 nM for the first, 5.07 nM for the second.

U10G C33A and U10G C33G are within 1.5-fold of each other in Kd: 5.76 nM for the first, 5.96 nM for the second.

C9U A24G and C9G C66U are within 1.5-fold of each other in Kd: 5.62 nM for the first, 5.54 nM for the second.

First: U10G G45U
Second: U10G G45A
The Kd of the first is 9.3-fold lower: 7.35 nM for the first, 68.6 nM for the second. The first binds more tightly here.

U10G A24G and U10G A24U are within 1.5-fold of each other in Kd: 5.18 nM for the first, 6.04 nM for the second.

First: U10G A24C
Second: U10C U61A
The Kd of the first is 6.7-fold lower: 4.94 nM for the first, 33.1 nM for the second. The first binds more tightly here.

Going from U10C U61C to U10G C36A, the Kd falls from 41.4 nM to 9.48 nM (4.4-fold).

U10G C36G and U10G C36U are within 1.5-fold of each other in Kd: 6.55 nM for the first, 6.99 nM for the second.

U10G C17A and U10G C17G are within 1.5-fold of each other in Kd: 5.07 nM for the first, 4.78 nM for the second.

U10G C17U and C9G G65A are within 1.5-fold of each other in Kd: 4.88 nM for the first, 4.83 nM for the second.

Compared with C9G G65U, C9G G65C is 2.3-fold higher in Kd: 7.11 nM for the first, 16.4 nM for the second.

First: C9G U28C
Second: C9G U28A
The Kd of the first is 1.7-fold higher: 9.43 nM for the first, 5.64 nM for the second.

C9G U28G and C9U U22G are within 1.5-fold of each other in Kd: 6.8 nM for the first, 5.55 nM for the second.

First: C9G G44U
Second: C9G G44A
The Kd of the first is 2-fold lower: 9.09 nM for the first, 17.8 nM for the second. The first binds more tightly here.

U10G C27A and U10G C27G are within 1.5-fold of each other in Kd: 5.02 nM for the first, 4.93 nM for the second.

U10G C27U and C9G C13U are within 1.5-fold of each other in Kd: 3.87 nM for the first, 5.15 nM for the second.

C9G C13G and C9G C13A are within 1.5-fold of each other in Kd: 5.48 nM for the first, 7.19 nM for the second.

U10G A43C and U10G A43U are within 1.5-fold of each other in Kd: 75.8 nM for the first, 75.2 nM for the second.

First: U10G A43G
Second: C9G C17G
The Kd of the first is 3.5-fold higher: 18.8 nM for the first, 5.43 nM for the second. The second binds more tightly here.

First: C9G C17U
Second: U10G G44C
The Kd of the first is 7.5-fold lower: 4.67 nM for the first, 34.8 nM for the second. The first binds more tightly here.

Compared with U10G G44U, U10G G44A is 4.7-fold higher in Kd: 9.69 nM for the first, 45.2 nM for the second.

First: C9G G48A
Second: U10G C50A
The Kd of the first is 2-fold lower: 8.11 nM for the first, 16.6 nM for the second. The first binds more tightly here.

Compared with U10G C50G, U10G C50U is 1.9-fold higher in Kd: 7.26 nM for the first, 14 nM for the second.

First: U10G C51A
Second: U10G C51G
The Kd of the first is 2.2-fold higher: 9.77 nM for the first, 4.43 nM for the second.

U10G C51U and U10G G55C are within 1.5-fold of each other in Kd: 6.95 nM for the first, 7.54 nM for the second.

U10G G55A and U10G G55U are within 1.5-fold of each other in Kd: 8.64 nM for the first, 6.13 nM for the second.

U10C A24G and C9G G64C are within 1.5-fold of each other in Kd: 5.38 nM for the first, 5.75 nM for the second.

C9G G64A and C9G G64U are within 1.5-fold of each other in Kd: 8.13 nM for the first, 8.07 nM for the second.

First: C9U U23G
Second: A8U U47A
The Kd of the first is 2.8-fold lower: 5.63 nM for the first, 15.7 nM for the second. The first binds more tightly here.

A8U U47G and C9U C12G are within 1.5-fold of each other in Kd: 5.6 nM for the first, 6.92 nM for the second.

U10G C57U and U10G C57G are within 1.5-fold of each other in Kd: 5.61 nM for the first, 7.81 nM for the second.

First: U10G C57A
Second: U10C U22G
The Kd of the first is 2.1-fold higher: 11.8 nM for the first, 5.75 nM for the second. The second binds more tightly here.

C9G G20A and C9G G20U are within 1.5-fold of each other in Kd: 6.64 nM for the first, 7.26 nM for the second.

A8U U28C and A8U U28G are within 1.5-fold of each other in Kd: 8.73 nM for the first, 7.11 nM for the second.

A8U U28A and U10G A19G are within 1.5-fold of each other in Kd: 5.05 nM for the first, 5.12 nM for the second.

U10G A19U and C9G C25G are within 1.5-fold of each other in Kd: 4.96 nM for the first, 6.33 nM for the second.

C9G C25U and C9U A19G are within 1.5-fold of each other in Kd: 7.05 nM for the first, 5.01 nM for the second.

C9U G14A and C9U G14U are within 1.5-fold of each other in Kd: 6.66 nM for the first, 6.79 nM for the second.

U10G A31U and U10G A31C are within 1.5-fold of each other in Kd: 5.87 nM for the first, 6.21 nM for the second.

Compared with U10G A31G, C9G U60C is 1.7-fold higher in Kd: 6.79 nM for the first, 11.4 nM for the second. The first binds more tightly here.

C9G U60G and C9U C13U are within 1.5-fold of each other in Kd: 6.72 nM for the first, 5.14 nM for the second.

Going from C9U C13G to C9G A67U, the Kd rises from 5.59 nM to 8.77 nM (1.6-fold).

C9G A67G and C9G C53U are within 1.5-fold of each other in Kd: 6.17 nM for the first, 4.66 nM for the second.

C9G G56A and C9G G56U are within 1.5-fold of each other in Kd: 7.64 nM for the first, 6.71 nM for the second.

Compared with C9G U61A, C9G U61C is 2.5-fold higher in Kd: 35.2 nM for the first, 89.2 nM for the second. The first binds more tightly here.

A8U U23G and A8U U23C are within 1.5-fold of each other in Kd: 6.17 nM for the first, 5.3 nM for the second.

C9G C33U and C9U G20U are within 1.5-fold of each other in Kd: 5.9 nM for the first, 7.82 nM for the second.

First: C9G U47G
Second: C9G U47A
The Kd of the first is 2.2-fold lower: 5.29 nM for the first, 11.9 nM for the second.

U10G A67G and U10G A67U are within 1.5-fold of each other in Kd: 5.45 nM for the first, 6.91 nM for the second.

U10G A67C and U10G G14U are within 1.5-fold of each other in Kd: 5.03 nM for the first, 5.99 nM for the second.

U10G G14C and U10G G14A are within 1.5-fold of each other in Kd: 6.25 nM for the first, 5.01 nM for the second.

A8U U10C and A8U U10A are within 1.5-fold of each other in Kd: 5.96 nM for the first, 6.91 nM for the second.

A8U U10G and C9G G45U are within 1.5-fold of each other in Kd: 5.41 nM for the first, 5.69 nM for the second.

Compared with C9G G45A, U10A C13G is 6.1-fold lower in Kd: 35.6 nM for the first, 5.83 nM for the second. The second binds more tightly here.

U10G G18A and U10G G18U are within 1.5-fold of each other in Kd: 5.37 nM for the first, 5.3 nM for the second.

C9U U29G and U10C G11U are within 1.5-fold of each other in Kd: 5.3 nM for the first, 5.91 nM for the second.

First: U10G C37G
Second: U10G C37A
The Kd of the first is 2.2-fold lower: 6.84 nM for the first, 14.8 nM for the second.

U10G C37U was tested, and the Kd was 12.2 nM.
